In the library only some 1.4% were active in any assay of this set; here they are far more common.
Rev-erbA mod: modulators of Rev-erb alpha DNA binding, primary screen, biochemical, FITC-DNA, fluorescence polarization, uHTS. Nuclear receptor subfamily 1 group D member 1 (Homo sapiens), P20393. Rev-erbα–FITC-DNA binding, 90 min. activity, % at 10 µM. 370,000 compounds, 0.79% hits. AID 1259318, 2017;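 active = activity above about 14%, limit read from the data; passing the limit was not always enough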;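 also: 0% = DMSO wells with 35 nM protein and 100% = DMSO wells with 750 nM protein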
PG9 binder: binders of HIV-1 gp120 antibody PG9, primary screen, biochemical, TR-FRET | HIV-1 gp120 / PG9 antibody interaction | TR-FRET gp120-PG9 antibody binding | inhibition, % at 6.7 µM | 360,000 compounds, 0.43% hits | AID 624416, 2012; in the data active = inhibition above about 8.5%
NR2E3 ag-1: NR2E3 agonists in two-hybrid cells, primary screen, cell-based, luminescence, CHO-S, Gal4-NCOR/VP16-NR2E3 | inhibition of corepressor binding, % at 3.98 µM | luciferase | AID 602229, 2012 | 360,000 compounds, 0.35% hits | Photoreceptor-specific nuclear receptor (Homo sapiens), Q9Y5X4;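 active = inhibition above the mean of all tested compounds plus 3 SD, cut at about 70% in these data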;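 also: 0% = DMSO with NR2E3 transfected cells and 100% = cells lacking NR2E3 construct; higher means lower luciferase signal from less NR2E3 corepressor binding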
Target sequence (Q9Y5X4 whole entry, looked up, the tested form may be a part): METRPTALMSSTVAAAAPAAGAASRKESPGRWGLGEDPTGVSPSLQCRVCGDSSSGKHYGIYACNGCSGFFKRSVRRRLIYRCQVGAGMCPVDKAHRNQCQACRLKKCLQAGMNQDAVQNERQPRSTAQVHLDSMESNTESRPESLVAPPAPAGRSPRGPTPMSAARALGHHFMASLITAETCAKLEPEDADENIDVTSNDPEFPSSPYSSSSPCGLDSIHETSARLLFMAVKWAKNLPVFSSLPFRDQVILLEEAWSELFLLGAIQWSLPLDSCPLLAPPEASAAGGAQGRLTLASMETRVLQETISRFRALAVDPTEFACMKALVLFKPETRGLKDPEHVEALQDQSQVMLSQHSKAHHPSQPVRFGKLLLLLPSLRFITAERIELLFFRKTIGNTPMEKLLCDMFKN
NR2E3 ag-2: inhibitors of NR2E3-RetCOR corepressor binding, primary screen, NR2E3 agonist project, biochemical, TR-FRET, GST-NR2E3, biotin-RetCOR; Photoreceptor-specific nuclear receptor (Homo sapiens), Q9Y5X4; 1536-well; inhibition of corepressor binding, % at 4.78 µM; AID 2300, 2010; 320,000 compounds, 0.12% hits;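 active = percent inhibition above the cutoff of mean plus 3 SD of all tested compounds, set per screening campaign, cut at about 20% in these data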;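 also: 0% = DMSO wells and 100% = biotin wells as full block of FRET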
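Test system: GST-NR2E3 and biotin-RetCOR proteins | Quantity: 1.35 nM GST-tagged NR2E3 final | Medium: Tris pH 7.5 | Also added: 7 nM biotin-RetCOR | Dosing: Compound at 4.8 µM, single dose | Timing: 5 h at 4 °C | Detection: Time-resolved FRET | Read-out basis: Percent inhibition | Benchmarks: Biotin wells as high control, 0.6% DMSO wells as low control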
NR1D1 mod conf: modulators of Rev-erb alpha DNA binding, confirmation, biochemical, FITC-DNA, fluorescence polarization, single point; activation, % at 25 µM; 90 min; 3,000 compounds, 61% hits; shares compounds with Rev-erbA mod;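 active = activation at or above a set limit, or at least 3 SD above the negative control mean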;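 also: 0% = 35 nM protein with DMSO and 100% = 750 nM protein high control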
RORg DNA counter: modulation of RORgamma DNA binding, dose response, counter-screen for Rev-erb alpha modulator project, biochemical, fluorescence polarization, FITC-DNA | shares compounds with Rev-erbA mod | IC50, µM | AID 1259320, 2017 | purified RORgamma protein-FITC-DNA binding | 910 compounds, 8% hits;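 active = Compounds whose fitted half-maximal concentration for disrupting protein-DNA binding is below 10 micromolar; the record names Rev-erb in its text, so the target is in doubt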
Active calls of the source: *; . = not tested or not shown.

SMILES | Rev-erbA mod | PG9 binder | NR2E3 ag-1 | NR2E3 ag-2 | NR1D1 mod conf | others
COc1ccc(C(=O)NC(=S)Nc2ccc3c(c2)Cc2ccccc2-3)cc1 | 24* | 1 | 0 | 0 | 1
O[C@H]1C[C@H](c2ccccc2)N(Cc2cccs2)C[C@@H]1n1cc(C2CC2)nn1 | 18* | 0 | -5 | . | 6
O=C(Cc1c(Cl)cccc1Cl)Nc1ccncc1Cl | 1 | -1 | 22 | 4 | .
N#C/C(=C\c1ccc(Sc2ccc(Cl)cc2)o1)c1nc2ccccc2[nH]1 | 3 | -1 | -56 | 1 | .
CCC(C)(C)C1CCc2c(sc(NC(=O)c3cccs3)c2C(N)=O)C1 (stereo not drawn) | 29* | -1 | 2 | -6 | 16
CCc1ccc(-c2cc(C(F)(F)F)n3nc(C(=O)Nc4c(C)nn(Cc5ccccc5Cl)c4C)cc3n2)s1 | 72* | -4 | 14 | -1 | 38* | RORg DNA counter=>40
CCCCCCc1nc2nc(Cl)c(Cl)nc2[nH]1 | 22* | -2 | -2 | . | -2
CCc1ccc2nc(NC(=O)Cn3cnc4ccccc4c3=O)sc2c1 | -6 | 3 | -89 | 4 | .
NC(=O)c1c(NC(=O)c2ccccc2)sc2c1CCc1ccccc1-2 | 47* | 0 | -123 | 2 | 18*
CCOC(=O)CC[C@@H]1CC[C@]2(CCCN(Cc3nccn3C)C2)O1 | -2 | . | . | . | .
CCc1cc2cc(C)ccc2nc1SCC(=O)NNC(=O)c1ccco1 | -1 | 1 | -10 | 2 | .
O=C(c1ccc(Cn2c(=O)[nH]c3ccsc3c2=O)cc1)N1CCN(c2ccccc2)CC1 | 1 | 0 | -5 | 3 | .
Cc1ccc(C(=O)Nc2cccc(C(F)(F)F)c2)cc1NC(=O)c1nccn1C | 20* | -3 | -14 | -3 | 23* | RORg DNA counter=>40
O=C1c2ccccc2NC(c2ccc(-c3ccccc3F)o2)N1O (stereo not drawn) | 24* | -1 | -89 | 4 | 21*
CCOc1ccc(C2/C(=C(\O)c3ccc4c(c3)OCCO4)C(=O)C(=O)N2Cc2cccnc2)cc1OCC (stereo not drawn) | -4 | 2 | -13 | 6 | .
N#CCOc1ccccc1CNC[C@H]1O[C@@H](n2cnc(C(N)=O)n2)[C@H](O)[C@@H]1O | 16* | 1 | -22 | . | -7
CCn1c(=O)cc(SCC(=O)Nc2ccc(Cl)cc2)c2ccccc21 | 138* | 0 | -3 | -1 | 90* | RORg DNA counter=>40
Nc1ccn([C@@H]2O[C@H](CNC(=O)[C@H]3CCC(=O)N3)[C@@H](O)[C@H]2O)c(=O)n1 | 5 | -1 | -9 | . | .
CC(=O)Nc1cc(C)nn1-c1nc(C)cc(C)n1 | 2 | 0 | -6 | 0 | .
COc1cc(C(=O)Nc2nc3ccc4nc(C)sc4c3s2)cc(OC)c1OC | 115* | -3 | -4 | 1 | 8
O=C1CN(C(=O)COC(=O)c2cccs2)c2ccccc2N1 | -3 | 2 | -9 | 0 | .
CCn1c(=O)c(C(=O)NNC(=O)Cc2ccccc2)c(O)c2ccccc21 | 33* | -2 | -20 | 5 | 11
O=C(NCc1ccccc1)C1C(c2ccc3c(c2)OCO3)=Nc2ccccc2N1C(=O)c1cccc2ccccc12 (stereo not drawn) | 16* | -2 | . | . | 6
COc1cc(C(=O)Nc2cccc(-c3nc4cc(C)ccc4o3)c2)cc(OC)c1OC | 61* | 1 | -14 | -1 | 54* | RORg DNA counter=>40
COc1ccc(-c2nnn3c2nc(NCc2ccccc2)c2ccccc23)cc1 | 23* | -2 | -6 | 2 | 17*
Cc1ccc(-c2nc3c(C)cc(Br)cn3c2Cc2cccc(F)c2)cc1 | 21* | 4 | 3 | . | 20*
C[C@H]1[C@@H](OC(=O)NCc2ccccc2)CC[C@@]23CCCN2C(=O)CCC[C@@H]13 | -6 | . | . | . | .
COc1ccc(-c2nc3ccc(Br)cn3c2Cc2cccc(F)c2)cc1OC | 18* | 4 | -6 | . | 3

Source: PubChem BioAssay
